From ChEMBL document CHEMBL2046280, “Discovery of the novel potent and selective FLT3 inhibitor 1-{5-[7-(3- morpholinopropoxy)quinazolin-4-ylthio]-[1,3,4]thiadiazol-2-yl}-3-p-tolylurea and its anti-acute myeloid leukemia (AML) activities in vitro and in vivo” (J Med Chem, 2012)
Calls of active or inactive are those of the source. The rule behind the calls is not given here.

Tests used:
[1] = test system: KARPAS-299; assay: Cytotoxicity against human KARPAS299 cells after 72 hrs by MTT assay; details: KARPAS-299, 72 h
[2] = test system: A549; assay: Cytotoxicity against human A549 cells after 72 hrs by MTT assay; details: A549, 72 h
[3] = Cytotoxicity against human H820 cells after 72 hrs by MTT assay; details: NCI-H820, 72 h
[4] = test system: HeLa; assay: Cytotoxicity against human HeLa cells after 72 hrs by MTT assay
[5] = test system: DU-145; assay: Cytotoxicity against human DU145 cells after 72 hrs by MTT assay; details: DU-145, 72 h
[6] = test system: PC-3; assay: Cytotoxicity against human PC3 cells after 72 hrs by MTT assay; details: PC-3, 72 h
[7] = test system: MV4-11; assay: Downregulation of STAT5 protein expression in human MV4-11 cells at 10 to 300 nM after 5 hrs by Western blot analysis; type: functional, cell-based
[8] = test system: MV4-11; assay: Downregulation of Erk1/2 protein expression in human MV4-11 cells at 10 to 300 nM after 5 hrs by Western blot analysis; type: functional, cell-based
[9] = test system: MV4-11; assay: Antitumor activity against human MV4-11 cells xenografted in NOD-SCID mouse assessed as tumor growth regression at 100 mg/kg, ip once daily for 21 days measured every 3 days; type: functional, organism-based; parameters: dose 100 mg/kg
How it was run: (§1)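 Female NOD-SCID mice, 6−7 weeks old, received 100 μL of MV4-11 cells (1 × 10⁸/mL in serum-free medium) s.c. in the hind flank. At 300−500 mm³ tumours, mice were randomized (6 per group). Drug was dissolved in 25% (v/v) PEG400 plus 5% DMSO and given ip once daily at 5 mL/kg. Calipers every 3 days; volume = a × b²/2.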

[10] = test system: MV4-11; assay: Antitumor activity against human MV4-11 cells xenografted in NOD-SCID mouse assessed as tumor growth inhibition at 20 mg/kg, ip once daily for 21 days measured every 3 days; type: functional; details: MV4-11, ip, route intraperitoneal, read-out: GI; how it was run: as §1
[11] = test system: MV4-11; assay: Antitumor activity against human MV4-11 cells xenografted in NOD-SCID mouse assessed as tumor growth inhibition at 40 mg/kg, ip once daily for 21 days measured every 3 days; type: functional; details: MV4-11, ip, route intraperitoneal, read-out: GI; how it was run: as §1
[12] = test system: MV4-11; assay: Antitumor activity against human MV4-11 cells xenografted in NOD-SCID mouse assessed as increase in apoptotic cells at 20 mg/kg, ip administered qd for 21 days measured after 2 to 3 days of last dose by TUNEL analysis; type: functional, organism-based; parameters: dose 20 mg/kg; details: TDE = time-dependent effect
How it was run: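 NOD-SCID mice bearing MV4-11 tumours received 20 mg/kg/d ip and were sacrificed at set times after dosing. Tumours were formalin-fixed and paraffin-embedded, and 4−8 μm sections were cut. Proliferation by Ki67 immunostaining, apoptosis by TUNEL staining, tissue by hematoxylin staining; light-microscope imaging.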

[13] = biological target: T1, Receptor-type tyrosine-protein kinase FLT3 (Homo sapiens, UniProt P36888); assay: Inhibition of human FLT3
T1 sequence (P36888 whole entry): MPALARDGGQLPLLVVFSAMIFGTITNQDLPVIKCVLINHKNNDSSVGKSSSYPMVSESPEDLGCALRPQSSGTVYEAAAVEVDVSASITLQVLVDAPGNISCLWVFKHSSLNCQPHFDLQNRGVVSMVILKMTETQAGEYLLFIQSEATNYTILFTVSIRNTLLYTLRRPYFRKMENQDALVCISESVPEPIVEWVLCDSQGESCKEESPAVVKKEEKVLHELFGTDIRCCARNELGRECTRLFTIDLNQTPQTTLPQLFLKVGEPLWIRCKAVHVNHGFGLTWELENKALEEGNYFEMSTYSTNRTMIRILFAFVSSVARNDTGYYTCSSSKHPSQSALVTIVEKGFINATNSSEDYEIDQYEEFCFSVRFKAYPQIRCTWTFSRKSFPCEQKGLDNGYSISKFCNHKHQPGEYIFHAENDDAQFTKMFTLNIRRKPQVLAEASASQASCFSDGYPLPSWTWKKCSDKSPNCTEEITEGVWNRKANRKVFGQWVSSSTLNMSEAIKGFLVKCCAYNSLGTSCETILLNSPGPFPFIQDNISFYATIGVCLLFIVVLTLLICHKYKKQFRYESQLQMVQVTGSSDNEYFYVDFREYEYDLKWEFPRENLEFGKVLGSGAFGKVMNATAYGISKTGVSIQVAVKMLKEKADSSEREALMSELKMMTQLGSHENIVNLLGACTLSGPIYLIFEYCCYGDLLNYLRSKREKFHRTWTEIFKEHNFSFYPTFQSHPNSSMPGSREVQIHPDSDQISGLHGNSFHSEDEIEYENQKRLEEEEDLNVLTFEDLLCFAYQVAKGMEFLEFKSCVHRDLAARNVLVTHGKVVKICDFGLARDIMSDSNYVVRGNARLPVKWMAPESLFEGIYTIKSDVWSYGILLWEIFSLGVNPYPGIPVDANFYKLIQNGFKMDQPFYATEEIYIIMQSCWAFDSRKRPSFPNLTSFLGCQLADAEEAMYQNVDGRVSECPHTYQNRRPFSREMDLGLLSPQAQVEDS
How it was run: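 Human FLT3 kinase assayed across a dose−response series at 200 μM ATP.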

[14] = test system: MV4-11; assay: Cytotoxicity against FLT3-dependent human MV4-11 cells after 72 hrs by MTT assay; type: functional, cell-based; details: MV4-11, 72 h
How it was run: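 Leukemia cells at 1−4 × 10⁴ per well were exposed to increasing inhibitor concentrations for 72 h at 37 °C. MTT was then added for 2−4 h, and cells were lysed with 20% acidified SDS. OD read at 570 nm. Viability relative to 0.1% DMSO controls; triplicate. MV4-11 grown in IMDM, others in RPMI 1640 or DMEM with 10% FBS.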

[15] = biological target: Macrophage colony-stimulating factor 1 receptor (Homo sapiens, UniProt P07333); assay: Inhibition of human FMS
Chain of Macrophage colony-stimulating factor 1 receptor (P07333 whole entry): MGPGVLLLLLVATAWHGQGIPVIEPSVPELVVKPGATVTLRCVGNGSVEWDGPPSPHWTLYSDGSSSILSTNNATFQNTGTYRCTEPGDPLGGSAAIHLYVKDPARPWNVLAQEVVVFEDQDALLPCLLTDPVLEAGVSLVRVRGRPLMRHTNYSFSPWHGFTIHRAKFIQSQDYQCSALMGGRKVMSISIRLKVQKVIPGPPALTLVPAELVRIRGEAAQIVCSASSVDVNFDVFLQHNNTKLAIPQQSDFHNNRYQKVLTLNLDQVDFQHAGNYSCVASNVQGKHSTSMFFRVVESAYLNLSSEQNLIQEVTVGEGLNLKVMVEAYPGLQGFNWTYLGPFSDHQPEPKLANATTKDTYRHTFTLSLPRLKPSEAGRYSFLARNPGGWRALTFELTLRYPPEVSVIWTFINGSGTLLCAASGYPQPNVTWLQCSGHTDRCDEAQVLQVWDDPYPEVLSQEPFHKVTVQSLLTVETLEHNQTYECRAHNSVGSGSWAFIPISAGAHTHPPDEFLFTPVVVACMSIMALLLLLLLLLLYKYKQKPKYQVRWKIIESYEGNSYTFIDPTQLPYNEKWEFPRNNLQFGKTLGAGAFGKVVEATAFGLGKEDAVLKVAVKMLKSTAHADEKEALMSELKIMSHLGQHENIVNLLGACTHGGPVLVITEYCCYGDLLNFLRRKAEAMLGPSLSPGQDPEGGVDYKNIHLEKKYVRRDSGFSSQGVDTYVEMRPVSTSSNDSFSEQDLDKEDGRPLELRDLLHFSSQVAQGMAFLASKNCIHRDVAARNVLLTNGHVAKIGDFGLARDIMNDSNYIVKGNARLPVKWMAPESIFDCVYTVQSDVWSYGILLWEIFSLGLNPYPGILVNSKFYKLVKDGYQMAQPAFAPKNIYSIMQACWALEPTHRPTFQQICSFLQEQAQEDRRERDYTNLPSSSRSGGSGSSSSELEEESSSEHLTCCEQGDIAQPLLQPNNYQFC

[16] = biological target: Platelet-derived growth factor receptor alpha (Homo sapiens, UniProt P16234); assay: Inhibition of human PDGFRalpha
[17] = biological target: Platelet-derived growth factor receptor beta (Homo sapiens, UniProt P09619); assay: Inhibition of human PDGFRbeta
Chain of Platelet-derived growth factor receptor beta (P09619 whole entry): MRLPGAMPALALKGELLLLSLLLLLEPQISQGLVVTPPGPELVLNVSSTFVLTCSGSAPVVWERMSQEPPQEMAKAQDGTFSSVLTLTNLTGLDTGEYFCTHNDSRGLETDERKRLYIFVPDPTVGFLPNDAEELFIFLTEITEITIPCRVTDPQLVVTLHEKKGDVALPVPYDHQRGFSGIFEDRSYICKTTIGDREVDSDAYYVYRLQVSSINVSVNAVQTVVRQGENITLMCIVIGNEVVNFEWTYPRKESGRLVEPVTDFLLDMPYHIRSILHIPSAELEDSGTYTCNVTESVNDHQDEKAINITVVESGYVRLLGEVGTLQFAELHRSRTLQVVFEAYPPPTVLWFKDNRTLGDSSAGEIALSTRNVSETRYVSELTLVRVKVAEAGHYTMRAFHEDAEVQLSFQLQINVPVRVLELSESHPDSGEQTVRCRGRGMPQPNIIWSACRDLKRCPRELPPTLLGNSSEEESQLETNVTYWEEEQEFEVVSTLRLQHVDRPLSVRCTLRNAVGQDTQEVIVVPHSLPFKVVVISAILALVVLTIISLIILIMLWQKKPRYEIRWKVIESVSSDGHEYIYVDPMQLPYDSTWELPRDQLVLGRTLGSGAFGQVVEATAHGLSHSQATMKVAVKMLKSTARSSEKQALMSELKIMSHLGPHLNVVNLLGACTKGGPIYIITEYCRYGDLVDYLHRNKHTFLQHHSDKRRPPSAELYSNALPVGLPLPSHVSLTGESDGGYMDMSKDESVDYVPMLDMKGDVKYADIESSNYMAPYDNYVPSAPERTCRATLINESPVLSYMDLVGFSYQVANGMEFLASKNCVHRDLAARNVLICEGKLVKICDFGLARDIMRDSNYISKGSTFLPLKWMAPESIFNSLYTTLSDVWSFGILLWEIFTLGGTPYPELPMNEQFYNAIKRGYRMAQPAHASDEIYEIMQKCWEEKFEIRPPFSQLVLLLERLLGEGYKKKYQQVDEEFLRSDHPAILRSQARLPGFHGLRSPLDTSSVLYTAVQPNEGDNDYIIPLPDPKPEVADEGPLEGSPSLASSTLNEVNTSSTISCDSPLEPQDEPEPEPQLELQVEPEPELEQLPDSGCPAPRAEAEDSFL

[18] = biological target: Vascular endothelial growth factor receptor 2 (Homo sapiens, UniProt P35968); assay: Inhibition of human KDR
Chain of Vascular endothelial growth factor receptor 2 (P35968 whole entry): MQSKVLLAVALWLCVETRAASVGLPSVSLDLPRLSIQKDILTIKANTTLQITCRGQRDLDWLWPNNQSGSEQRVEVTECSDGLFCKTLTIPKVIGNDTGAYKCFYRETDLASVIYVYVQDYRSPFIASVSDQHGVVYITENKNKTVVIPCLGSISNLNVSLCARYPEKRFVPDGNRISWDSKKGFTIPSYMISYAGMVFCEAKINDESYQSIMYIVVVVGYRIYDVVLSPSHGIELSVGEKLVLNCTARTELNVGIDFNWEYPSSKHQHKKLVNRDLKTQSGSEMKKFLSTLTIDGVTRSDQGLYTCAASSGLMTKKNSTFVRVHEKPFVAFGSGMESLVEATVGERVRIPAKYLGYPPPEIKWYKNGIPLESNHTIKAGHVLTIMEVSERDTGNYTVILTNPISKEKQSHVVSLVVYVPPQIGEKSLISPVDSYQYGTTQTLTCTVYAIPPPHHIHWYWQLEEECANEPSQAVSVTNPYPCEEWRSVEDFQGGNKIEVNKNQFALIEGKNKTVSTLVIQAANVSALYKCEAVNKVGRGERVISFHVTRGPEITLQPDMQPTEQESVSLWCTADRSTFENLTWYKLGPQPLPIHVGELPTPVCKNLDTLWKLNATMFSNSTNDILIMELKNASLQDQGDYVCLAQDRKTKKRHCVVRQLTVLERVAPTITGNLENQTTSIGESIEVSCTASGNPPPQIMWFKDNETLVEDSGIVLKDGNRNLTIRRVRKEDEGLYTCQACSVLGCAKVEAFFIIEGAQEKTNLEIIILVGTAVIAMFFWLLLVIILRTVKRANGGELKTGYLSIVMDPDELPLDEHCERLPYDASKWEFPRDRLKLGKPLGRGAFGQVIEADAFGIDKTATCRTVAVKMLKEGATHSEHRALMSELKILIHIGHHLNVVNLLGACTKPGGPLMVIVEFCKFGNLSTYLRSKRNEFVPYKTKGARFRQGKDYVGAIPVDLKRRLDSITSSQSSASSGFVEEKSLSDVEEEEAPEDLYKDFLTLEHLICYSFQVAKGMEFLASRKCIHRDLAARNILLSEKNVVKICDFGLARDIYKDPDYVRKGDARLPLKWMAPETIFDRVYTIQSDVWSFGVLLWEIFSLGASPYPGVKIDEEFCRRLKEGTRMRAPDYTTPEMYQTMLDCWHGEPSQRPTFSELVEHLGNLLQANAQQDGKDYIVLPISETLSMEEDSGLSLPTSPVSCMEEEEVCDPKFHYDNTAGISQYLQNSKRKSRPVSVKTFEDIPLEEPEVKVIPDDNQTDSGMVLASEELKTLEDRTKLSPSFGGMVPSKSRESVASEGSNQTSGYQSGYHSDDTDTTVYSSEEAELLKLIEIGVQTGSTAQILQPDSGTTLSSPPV

[19] = biological target: Vascular endothelial growth factor receptor 3 (Homo sapiens, UniProt P35916); assay: Inhibition of human FLT4
[20] = biological target: Serine/threonine-protein kinase pim-1 (Homo sapiens, UniProt P11309); assay: Inhibition of human Pim1
Chain of Serine/threonine-protein kinase pim-1 (P11309 whole entry): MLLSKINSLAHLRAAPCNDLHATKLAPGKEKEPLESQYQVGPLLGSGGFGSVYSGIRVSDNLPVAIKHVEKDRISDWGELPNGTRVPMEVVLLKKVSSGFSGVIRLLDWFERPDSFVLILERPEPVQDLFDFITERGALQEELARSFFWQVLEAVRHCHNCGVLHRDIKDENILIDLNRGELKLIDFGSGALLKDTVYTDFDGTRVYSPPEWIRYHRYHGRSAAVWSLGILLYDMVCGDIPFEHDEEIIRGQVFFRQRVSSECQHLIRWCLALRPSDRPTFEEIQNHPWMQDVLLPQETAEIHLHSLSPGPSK

[21] = biological target: RAF proto-oncogene serine/threonine-protein kinase (Homo sapiens, UniProt P04049); assay: Inhibition of human c-Raf
Chain of RAF proto-oncogene serine/threonine-protein kinase (P04049 whole entry): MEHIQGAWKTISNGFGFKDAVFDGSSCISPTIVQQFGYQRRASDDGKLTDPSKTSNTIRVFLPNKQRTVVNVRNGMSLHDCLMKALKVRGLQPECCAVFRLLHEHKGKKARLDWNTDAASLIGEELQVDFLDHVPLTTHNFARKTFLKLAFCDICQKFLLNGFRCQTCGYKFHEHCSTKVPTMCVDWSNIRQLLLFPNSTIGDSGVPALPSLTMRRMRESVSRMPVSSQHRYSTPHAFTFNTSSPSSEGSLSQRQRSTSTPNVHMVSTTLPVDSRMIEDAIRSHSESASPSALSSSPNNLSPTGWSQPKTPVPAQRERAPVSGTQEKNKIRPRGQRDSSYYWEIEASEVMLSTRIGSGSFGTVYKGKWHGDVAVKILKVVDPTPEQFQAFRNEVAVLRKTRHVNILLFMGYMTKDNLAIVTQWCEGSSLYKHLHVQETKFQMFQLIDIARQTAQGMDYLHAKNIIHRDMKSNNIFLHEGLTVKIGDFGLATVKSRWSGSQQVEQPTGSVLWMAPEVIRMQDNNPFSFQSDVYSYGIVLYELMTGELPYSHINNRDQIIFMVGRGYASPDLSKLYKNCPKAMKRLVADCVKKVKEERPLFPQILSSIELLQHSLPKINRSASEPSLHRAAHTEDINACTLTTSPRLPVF

[22] = biological target: Tyrosine-protein kinase Lck (Homo sapiens, UniProt P06239); assay: Inhibition of human Lck
Chain of Tyrosine-protein kinase Lck (P06239 whole entry): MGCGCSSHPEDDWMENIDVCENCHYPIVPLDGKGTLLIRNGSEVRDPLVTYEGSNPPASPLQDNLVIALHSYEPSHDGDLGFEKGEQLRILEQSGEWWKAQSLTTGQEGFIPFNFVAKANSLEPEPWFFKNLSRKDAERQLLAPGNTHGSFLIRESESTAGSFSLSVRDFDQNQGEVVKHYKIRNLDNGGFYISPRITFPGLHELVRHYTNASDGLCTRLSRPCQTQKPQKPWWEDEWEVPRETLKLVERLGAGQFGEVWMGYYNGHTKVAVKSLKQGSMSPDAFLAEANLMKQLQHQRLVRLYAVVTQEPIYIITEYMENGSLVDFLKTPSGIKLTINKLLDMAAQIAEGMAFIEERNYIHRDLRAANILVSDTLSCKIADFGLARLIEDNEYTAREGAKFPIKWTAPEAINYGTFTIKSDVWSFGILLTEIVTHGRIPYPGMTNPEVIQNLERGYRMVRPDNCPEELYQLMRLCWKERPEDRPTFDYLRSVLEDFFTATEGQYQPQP

[23] = Cmax in Sprague-Dawley rat at 40 mg/kg, ip; type: ADME, organism-based; parameters: dose 40 mg/kg, route intraperitoneal; details: in vivo
How it was run: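 Male Sprague−Dawley rats (200−250 g), n = 3, fasted overnight, with a femoral-vein catheter for blood sampling. Single 40 mg/kg ip dose; plasma drug levels measured by LC-MS/MS.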

IC50 [13]: 0.01 µM | IC50 [15]: 2.8 µM | IC50 [16]: > 10 µM | IC50 [17]: > 10 µM | IC50 [18]: > 10 µM | IC50 [19]: 3.7 µM | IC50 [20]: > 10 µM | IC50 [21]: > 10 µM | IC50 [22]: > 10 µM | Cmax [23]: 5310 ng/mL
SMILES: Cc1ccc(NC(=O)Nc2nnc(Sc3ncnc4cc(OCCCN5CCOCC5)ccc34)s2)cc1
IC50 [1]: > 20 µM | IC50 [2]: > 20 µM | IC50 [3]: > 20 µM | IC50 [4]: > 20 µM | IC50 [5]: 18.6 µM | IC50 [6]: 15.7 µM | Activity [7]: inactive | Activity [8]: inactive | Activity [9]: Active | inhibition in vivo at 20 mg/kg [10]: 66% | inhibition in vivo at 40 mg/kg [11]: 84% | Activity [12]: tde | IC50 [14]: 0.006 µM
